{"data": "Assay results gathered from unrelated publications", "target": "Protein kinase C iota type (PRKCI, Homo sapiens, UniProt P41743)", "One construct used (P41743 1-596)": "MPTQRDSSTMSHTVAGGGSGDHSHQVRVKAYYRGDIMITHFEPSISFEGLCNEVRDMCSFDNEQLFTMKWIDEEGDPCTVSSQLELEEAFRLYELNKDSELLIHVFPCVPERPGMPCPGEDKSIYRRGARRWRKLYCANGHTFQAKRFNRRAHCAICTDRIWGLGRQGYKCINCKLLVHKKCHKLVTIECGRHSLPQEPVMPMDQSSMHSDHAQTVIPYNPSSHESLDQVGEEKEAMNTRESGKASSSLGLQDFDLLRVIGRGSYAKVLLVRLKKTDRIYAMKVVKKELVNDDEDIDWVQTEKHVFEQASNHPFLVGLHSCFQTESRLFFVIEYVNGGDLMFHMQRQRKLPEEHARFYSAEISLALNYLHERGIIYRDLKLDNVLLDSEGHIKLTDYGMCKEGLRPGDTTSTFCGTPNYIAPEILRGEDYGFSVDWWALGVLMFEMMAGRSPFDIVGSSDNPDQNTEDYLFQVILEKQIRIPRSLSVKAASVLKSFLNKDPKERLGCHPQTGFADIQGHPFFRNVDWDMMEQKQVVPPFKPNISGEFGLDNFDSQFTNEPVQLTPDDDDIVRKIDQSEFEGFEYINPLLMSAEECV"}
{"SMILES": "CC#CC(=O)N1CCC[C@H]1c1nc(-c2ccc(C(=O)Nc3ccccn3)cc2)c2c(N)nccn12", "observed": "enzyme activity", "mode": "inhibitor", "tested at": "1 µM", "quantity": "inhibition", "value": "0%"}
{"SMILES": "Cc1cc(O)c(-c2ccc([C@@H](C)CN(C)C)cc2)c2c1[nH]c(=O)c1sccc12", "observed": "cell-free assay", "mode": "inhibitor", "tested at": "0.1 µM", "setting": "lysate", "quantity": "inhibition", "value": "7.26%"}
{"SMILES": "CO[C@@H]1[C@H](N(C)C(=O)c2ccccc2)C[C@H]2O[C@]1(C)n1c3ccccc3c3c4c(c5c6ccccc6n2c5c31)C(=O)NC4", "observed": "enzyme activity", "mode": "inhibitor", "tested at": "1 µM", "quantity": "inhibition", "value": "43%"}
{"SMILES": "CN1CCN(C(=O)c2ccc(NC(=O)Nc3ccc(N(C)c4ccnc(Nc5ccc(CS(C)(=O)=O)cc5)n4)cc3)cc2)CC1", "observed": "binding", "tested at": "1 µM", "quantity": "remaining binding", "value": "74%"}
{"SMILES": "CC(C)S(=O)(=O)c1ccc2nccc(Nc3ccc4sc(C5CCCC5)nc4c3)c2c1", "observed": "enzyme activity", "mode": "inhibitor", "tested at": "1 µM", "quantity": "activity vs control", "value": "107%"}
{"SMILES": "COc1ccc2[nH]c3c4[nH]c5ccc(OC)cc5c4c4c(c3c2c1)C(=O)NC4=O", "observed": "binding", "tested at": "1 µM", "quantity": "remaining binding", "value": "63%"}
{"SMILES": "CCCCC(=O)Nc1ccc(-c2ccc3ncn(CCC)c(=O)c3c2)cn1", "observed": "binding", "technique": "competition with immobilised ligand", "tested at": "0.5 µM", "quantity": "remaining binding", "value": "91%"}
{"SMILES": "C1=C/COCc2cc(ccc2OCCN2CCCC2)Nc2nccc(n2)-c2cccc(c2)COC/1", "observed": "binding", "tested at": "0.1 µM", "quantity": "remaining binding", "value": "95%"}
